Measurements from ChEMBL document CHEMBL1148400, “Synthesis of nitro esters of prednisolone, new compounds combining pharmacological properties of both glucocorticoids and nitric oxide” (J Med Chem, 2004).
Converted amounts (≈) assume the structure as drawn.

Legend:
[1] = target: T1, Glucocorticoid receptor (Homo sapiens) (UniProt P04150); assay: Displacement of [3H]dexamethasone from glucocorticoid receptor of human blood mononuclear cells at 1 uM
T1 sequence (whole entry): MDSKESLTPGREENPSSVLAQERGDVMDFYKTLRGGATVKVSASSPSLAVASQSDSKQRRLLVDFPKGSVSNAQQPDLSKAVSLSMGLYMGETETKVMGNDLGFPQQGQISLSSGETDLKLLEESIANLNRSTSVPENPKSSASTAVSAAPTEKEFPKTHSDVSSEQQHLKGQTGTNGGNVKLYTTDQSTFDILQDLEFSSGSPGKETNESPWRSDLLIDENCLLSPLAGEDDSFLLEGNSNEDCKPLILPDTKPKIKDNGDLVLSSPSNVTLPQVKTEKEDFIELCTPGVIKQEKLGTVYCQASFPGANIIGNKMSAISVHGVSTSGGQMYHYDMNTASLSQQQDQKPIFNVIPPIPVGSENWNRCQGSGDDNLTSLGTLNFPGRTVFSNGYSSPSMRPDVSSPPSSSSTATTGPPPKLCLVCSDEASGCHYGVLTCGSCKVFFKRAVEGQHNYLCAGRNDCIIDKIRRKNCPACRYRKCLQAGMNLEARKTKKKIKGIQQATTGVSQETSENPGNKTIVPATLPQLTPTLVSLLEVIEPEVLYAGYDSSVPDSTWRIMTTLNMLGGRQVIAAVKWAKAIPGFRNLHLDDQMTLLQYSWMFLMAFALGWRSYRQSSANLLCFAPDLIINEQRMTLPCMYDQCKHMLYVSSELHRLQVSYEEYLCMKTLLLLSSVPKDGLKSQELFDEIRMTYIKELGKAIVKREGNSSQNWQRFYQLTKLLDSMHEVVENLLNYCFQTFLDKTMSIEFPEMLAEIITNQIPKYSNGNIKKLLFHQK
Outline: (§1)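 PBMC isolated from human blood by histopaque gradient; 1×10^6 cells in RPMI with 1% glutamine given 50 nM [3H]dexamethasone plus compound at 1 μM (from 10 mM DMSO stock; control 0.1% DMSO), 1 h at 37 °C. Four ice-cold PBS washes, bound label by scintillation minus nonspecific binding; fmol/mL and % specific displacement; n = 3.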

[2] = target: T1, Glucocorticoid receptor (Homo sapiens); assay: Inhibition of [3H]dexamethasone binding to glucocorticoid receptor of human blood mononuclear cells; outline: as §1
Mus musculus = species on record: Mus musculus; assay: Compound was tested for the inhibition of neutrophil (PMN) extravasation in the zymosan-induced peritonitis mouse; assay type: functional; set-up: unit: PMN per peritoneal cavity
Outline: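 Mice dosed i.p. at 13.8 μmol/kg (equimolar to 5 mg/kg prednisolone) 1 h before i.p. zymosan (1 mg in 0.5 mL saline); vehicle peanut oil. Polymorphonuclear cells recruited per peritoneal cavity counted at 4 h; % inhibition vs vehicle group; mean ± SEM, n = 5 mice/group; ANOVA with Bonferroni.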

[3] = Water solubility was determined; assay type: ADME
Outline: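 Excess compound stirred in pH 7.4 phosphate buffer 3 h (25 °C), filtered 0.45 μm; saturated solution absorbance read at each compound's UV maximum and concentration derived against a standard solution; reported in mM.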

Compound	Displacement [1] [%]	[3H]dexamethasone bound [2] [fmol/mL]	Activity (Mus musculus)	solubility [3] [µM]
C[C@]12C=CC(=O)C=C1CCC1C2[C@@H](O)C[C@@]2(C)C1CC[C@]2(O)C(=O)COC(=O)CCCO[N+](=O)[O-] (some centres undefined)	87	1.6	9100000	–
C[C@]12C=CC(=O)C=C1CCC1C2[C@@H](O)C[C@@]2(C)C1CC[C@]2(O)C(=O)COC(=O)CN1CCC(CCO[N+](=O)[O-])CC1 (some centres undefined)	86	1.7	–	710 (≈ 408 µg/mL)
C[C@]12C=CC(=O)C=C1CCC1C2[C@@H](O)C[C@@]2(C)C1CC[C@]2(O)C(=O)COC(=O)CN1CCC(CCCO[N+](=O)[O-])CC1 (some centres undefined)	81	2.3	–	150 (≈ 88.3 µg/mL)
C[C@]12C=CC(=O)C=C1CCC1C2[C@@H](O)C[C@@]2(C)C1CC[C@]2(O)C(=O)COC(=O)CN1CCN(CCCO[N+](=O)[O-])CC1 (some centres undefined)	83	2.1	7800000	53300 (≈ 31400 µg/mL)
C[C@]12C=CC(=O)C=C1CCC1C2[C@@H](O)C[C@@]2(C)C1CC[C@]2(O)C(=O)COC(=O)c1ccc(CO)cc1 (some centres undefined)	57	5.3	–	–
C[C@]12C=CC(=O)C=C1CCC1C2[C@@H](O)C[C@@]2(C)C1CC[C@]2(O)C(=O)COC(=O)c1ccc(CO[N+](=O)[O-])cc1 (some centres undefined)	47	6.6	4100000	7 (≈ 3.78 µg/mL)
C[C@]12C=CC(=O)C=C1CCC1C2[C@@H](O)C[C@@]2(C)C1CC[C@]2(O)C(=O)COC(=O)c1ccccc1CO[N+](=O)[O-] (some centres undefined)	30	8.7	–	–
C[C@]12C=CC(=O)C=C1CCC1C2[C@@H](O)C[C@@]2(C)C1CC[C@]2(O)C(=O)COC(=O)c1cccc(CO[N+](=O)[O-])c1 (some centres undefined)	–	19.8	–	–
C[C@]12C=CC(=O)C=C1CCC1C2[C@@H](O)C[C@@]2(C)C1CC[C@]2(O)C(=O)COC(=O)CN1CCN(CCO[N+](=O)[O-])CC1 (some centres undefined)	66	4.2	9000000	21300 (≈ 12300 µg/mL)
C[C@]12C=CC(=O)C=C1CC[C@@H]1[C@@H]2[C@@H](O)C[C@@]2(C)[C@H]1CC[C@]2(O)C(=O)CO [PREDNISOLONE]	56	5.5	–	270 (≈ 97.3 µg/mL)
